Source: ChEMBL document CHEMBL1132588, “Synthesis, CoMFA analysis, and receptor docking of 3,5-diacyl-2, 4-dialkylpyridine derivatives as selective A3 adenosine receptor antagonists” (J Med Chem, 1999)

How the values were obtained:
[1] = target: T1, Adenosine receptor A3 (Homo sapiens) (UniProt P0DMS8); experiment: (§1) Displacement of specific [125 I]AB-MECA binding at human Adenosine A3 receptor expressed in HEK cells; assay type: cell-based; conditions: HEK293
T1 sequence (whole entry): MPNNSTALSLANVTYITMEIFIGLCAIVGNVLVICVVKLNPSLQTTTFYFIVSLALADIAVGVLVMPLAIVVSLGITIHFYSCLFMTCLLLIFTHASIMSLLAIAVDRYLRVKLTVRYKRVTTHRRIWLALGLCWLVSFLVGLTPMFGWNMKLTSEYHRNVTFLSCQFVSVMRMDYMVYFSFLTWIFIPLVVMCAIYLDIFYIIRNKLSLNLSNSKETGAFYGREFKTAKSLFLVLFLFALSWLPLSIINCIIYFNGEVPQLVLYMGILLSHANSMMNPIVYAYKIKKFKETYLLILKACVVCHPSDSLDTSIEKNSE

[2] = target: T2, Adenosine receptor A3 (Homo sapiens, UniProt P0DMS8); experiment: as §1; assay type: cell-based, HEK293
T2 sequence (P0DMS8 whole entry): T1 sequence (whole entry)
Procedure, shortened: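 Membranes from HEK-293 cells stably expressing human A3 receptor (clone HS-21a), or from CHO cells stably expressing rat A3 receptor (rat: n = 3-5), in 50 mM Tris, 10 mM Mg2+, 1 mM EDTA, pH 8.0. Membranes at 0.3 mg protein/mL with [125I]AB-MECA at 0.3 nM final. Nonspecific binding defined with R-PIA. Competitors were dissolved in DMSO (≤2% final) and tested at ≥5 concentrations spanning 3 log units. Bound ligand was separated by GF/B filtration with three buffer rinses; Ki was derived.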

[3] = target: Adenosine receptor A2a (Rattus norvegicus) (UniProt P30543); experiment: Displacement of specific [3H]-CGS- 21680 binding to Adenosine A2A receptor in rat striatal membranes; assay type: cell membranes; parameters: concentration or dose not given beside the values; conditions: Membrane, concentration not given here
Procedure, shortened: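 Rat striatal membranes labelled with [3H]CGS 21680 for A2A binding. Adenosine deaminase (3 units/mL) was present during membrane preparation, during a 30 min preincubation at 30 °C, and during radioligand incubation. Competitors were dissolved in DMSO and diluted in buffer (DMSO ≤2%).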

[4] = organism: Rattus norvegicus; experiment: Ratio of binding affinities for rat A1 receptor against human A3 receptor, [Ki(rA1) / Ki (hA3)].
Procedure, shortened: (§2)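 Ratio of Ki values from binding assays. For A3, [125I]AB-MECA (final 0.3 nM) bound membranes of HEK-293 cells expressing human A3 (clone HS-21a) or CHO cells expressing rat A3, in Tris/Mg2+/EDTA buffer at pH 8.0. For rat A1, [3H]R-PIA bound cerebral cortex membranes, with adenosine deaminase (3 units/mL) present, including a 30 min preincubation at 30 °C.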

[5] = target: T3, Adenosine receptor A1 (Rattus norvegicus, UniProt P25099); experiment: Displacement of specific [3H]-CGS- 21680R-PIA binding to Adenosine A1 receptor in rat brain membranes.; assay type: cell membranes; conditions: in the assay text read “[3H]R-PIA” for “[3H]-CGS- 21680R-PIA”
T3 sequence (P25099 whole entry): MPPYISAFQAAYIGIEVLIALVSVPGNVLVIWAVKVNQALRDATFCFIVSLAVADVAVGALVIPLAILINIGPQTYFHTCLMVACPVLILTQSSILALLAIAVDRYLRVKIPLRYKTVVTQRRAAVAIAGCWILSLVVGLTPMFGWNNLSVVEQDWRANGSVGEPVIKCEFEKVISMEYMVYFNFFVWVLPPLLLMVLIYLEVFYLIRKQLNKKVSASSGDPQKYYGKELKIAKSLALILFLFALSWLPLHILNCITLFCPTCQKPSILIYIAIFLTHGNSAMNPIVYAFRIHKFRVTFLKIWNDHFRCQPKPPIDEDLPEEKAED
Procedure, shortened: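 A1 binding used [3H]R-PIA on rat cerebral cortex membranes. Adenosine deaminase (3 units/mL) was included in membrane preparation, in a 30 min preincubation at 30 °C, and throughout radioligand incubation. Competitors were DMSO stocks diluted in buffer, with DMSO never above 2%.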

[6] = target: Adenosine receptor A2a (Rattus norvegicus, UniProt P30543); experiment: Inhibition of [3H]-CGS- 21680 binding to Adenosine A2A receptor in rat striatal membranes.; assay type: cell membranes, Membrane
[7] = organism: Rattus norvegicus; experiment: Ratio of the binding affinities against rat A3 receptor / human A3 receptor, Ki(rA1) / Ki (hA3).; procedure, shortened: as §2
[8] = organism: Rattus norvegicus; experiment: Ratio of the binding affinities against rat A3 receptor / rat A3 receptor, Ki(rA1) / Ki (rA3).; procedure, shortened: as §2
[9] = target: T4, Adenosine receptor A3 (Rattus norvegicus, UniProt P28647); experiment: Displacement of specific [125I]AB-MECA binding at rat Adenosine A3 receptor stably expressed in CHO cells; assay type: cell-based
T4 sequence (P28647 whole entry): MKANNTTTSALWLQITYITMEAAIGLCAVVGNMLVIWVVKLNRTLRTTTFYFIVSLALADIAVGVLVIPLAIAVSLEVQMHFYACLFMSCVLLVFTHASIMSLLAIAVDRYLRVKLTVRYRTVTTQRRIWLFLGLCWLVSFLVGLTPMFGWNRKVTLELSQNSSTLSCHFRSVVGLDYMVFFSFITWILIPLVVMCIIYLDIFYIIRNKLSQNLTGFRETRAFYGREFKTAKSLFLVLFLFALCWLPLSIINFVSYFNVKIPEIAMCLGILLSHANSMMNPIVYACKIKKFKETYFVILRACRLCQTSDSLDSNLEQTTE

Chain of Adenosine receptor A2a (P30543 whole entry): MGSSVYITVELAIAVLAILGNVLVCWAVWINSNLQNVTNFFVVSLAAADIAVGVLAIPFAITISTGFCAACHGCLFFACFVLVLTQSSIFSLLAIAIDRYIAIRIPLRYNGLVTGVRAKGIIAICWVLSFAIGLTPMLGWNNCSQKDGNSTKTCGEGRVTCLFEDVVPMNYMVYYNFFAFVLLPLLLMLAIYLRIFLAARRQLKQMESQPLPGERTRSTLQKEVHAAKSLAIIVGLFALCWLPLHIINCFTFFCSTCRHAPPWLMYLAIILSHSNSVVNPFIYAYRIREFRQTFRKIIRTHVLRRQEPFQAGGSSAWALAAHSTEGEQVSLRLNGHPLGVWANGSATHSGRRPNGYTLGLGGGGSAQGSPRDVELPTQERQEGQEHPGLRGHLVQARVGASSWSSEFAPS
Chain of Adenosine receptor A2a (Rattus norvegicus) (P30543 whole entry): as above

Row | SMILES | pKi [1] | Ki [2] [µM] | Ratio [4] | Ki [5] [µM] | Ki [6] [µM] | other results
1 | CCSC(=O)c1c(C)nc(-c2ccccc2)c(C(=O)OCc2ccccc2)c1CC | 5.58 | – | – | – | – | –
2 | CCOC(=O)c1c(C)nc(-c2ccccc2)c(C(=O)OCC)c1C | 5.35 | – | – | – | – | –
3 | CCOC(=O)c1c(-c2ccccc2)nc(C)c(C(=O)SCCOC)c1CC | 6.78 | – | – | – | – | –
4 | CCCOC(=O)c1c(-c2ccccc2)nc(CC)c(C(=O)SCC2COC(C)(C)O2)c1CCC (stereo not given) | – | 2.64 | 2.2 | – | – | inhibition [3]: < 10%
5 | CCCOC(=O)c1c(-c2ccccc2)nc(CCOCc2ccccc2)c(C(=O)SCC)c1CCC | 6.96 | 0.109 | – | 16 | – | –
6 | CCOC(=O)c1c(-c2ccccc2)nc(CC)c(C(=O)O)c1CC | 5.89 | – | – | – | – | –
7 | CCSC(=O)c1c(CC)nc(-c2ccccc2)c(C(=O)OCCO)c1CC | 6.73 | – | – | – | – | –
8 | CCCc1nc(-c2ccccc2)c(C(=O)OCC)c(CC)c1C(=O)SCC | 7.48 | – | – | – | – | –
9 | CCCOC(=O)c1c(-c2cccc(F)c2)nc(CC)c(C(=O)SCC)c1CCC | 7.54 | 0.0289 | 280 | 8.2 | 28.1 | –
10 | CCOC(=O)c1c(CC)nc(-c2ccccc2)c(C(=O)OCC)c1C | 6.92 | – | – | – | – | –
11 | CCCOC(=O)c1c(-c2ccccc2)nc(CC)c(C(=O)SCC)c1CCCO | 6.77 | – | – | – | – | –
12 | CCCc1c(C(=O)SCC)c(CC)nc(-c2ccccc2)c1C(=O)OCCCF | 8.01 | 0.00967 | 630 | 6.05 | 9.67 | Ratio [7]: 53; Ratio [8]: 12; Ki [9]: 0.512 µM
13 | CCCOC(=O)c1c(-c2cccc(Cl)c2)nc(CC)c(C(=O)SCCC)c1CC | 8.1 | – | – | – | – | –
14 | CCCOC(=O)c1c(-c2ccc(F)cc2)nc(CC)c(C(=O)SCC)c1CCC | 7.51 | 0.0311 | 1300 | 41 | – | inhibition [3]: 50%
15 | CCCCc1nc(-c2ccccc2)c(C(=O)OCC)c(CC)c1C(=O)SCC | 7.46 | – | – | – | – | –
16 | CCCc1c(C(=O)SCC)c(C)nc(-c2ccccc2)c1C(=O)OCC | 6.71 | – | – | – | – | –
17 | CCCOC(=O)c1c(C)nc(-c2ccccc2)c(C(=O)OCC)c1C | 6.67 | – | – | – | – | –
18 | CCCOC(=O)c1c(-c2ccccc2)nc(CC)c(C(=O)SCCF)c1CCC | 7.26 | 0.0551 | 150 | 8.22 | 24.8 | –
19 | CCCOC(=O)c1c(-c2ccccc2)nc(CC)c2c1CCSC2=O | 7.6 | 0.248 | – | 16.5 | 67.1 | Ki [9]: 2.58 µM
20 | CCCOC(=O)c1c(-c2ccccc2)nc(CC)c(C(=O)SCC(F)(F)F)c1CCC | 7.74 | 0.0181 | 460 | 8.29 | 6.14 | Ratio [7]: 27; Ratio [8]: 17; Ki [9]: 0.495 µM

Row | SMILES | pKi [1] | Ki [2] [µM] | Ratio [4] | Ki [5] [µM] | Ki [6] [µM] | other results
21 | CCOC(=O)c1c(C)nc(C2CCCC2)c(C(=O)OCc2ccccc2)c1C#Cc1ccccc1 | 5.41 | – | – | – | – | –
22 | CCOC(=O)c1c(-c2cccc(Cl)c2)nc(CC)c(C(=O)SCC)c1CC | 7.87 | – | – | – | – | –
23 | CCCc1c2c(nc(-c3ccccc3)c1C(=O)OCC)CCSC2=O | – | – | – | 25.1 | 43.6 | –
24 | CCCOC(=O)c1c(-c2ccccc2)nc(CC)c(C(=O)SCC)c1CCO | 6.58 | 0.262 | 35 | 9.04 | 0.0103 | –
25 | CCOC(=O)c1c(-c2ccccc2)nc(C)c(C(=O)SCC)c1CC | 7.37 | – | – | – | – | –
26 | CCSC(=O)c1c(CC)nc(-c2ccccc2)c(C(=O)OCCF)c1CC | 8.37 | – | 2700 | 11.5 | 7.33 | Ratio [7]: 140; Ratio [8]: 19; Ki [9]: 0.6 µM
27 | CCOC(=O)c1c(-c2ccccc2)nc(CCOC)c(C(=O)SCC)c1CC | 7.77 | – | – | – | – | –
28 | CCOC(=O)c1c(C)nc(-c2ccccc2)c(C(=O)OCC)c1C(OC)OC | 6.11 | – | – | – | – | –
29 | CCOC(=O)c1c(C)nc(-c2ccccc2)c(C(=O)OCC)c1CC | 6.75 | – | – | – | – | –
30 | CCOC(=O)c1c(-c2ccccc2)nc(CC)c(C(=O)SCC)c1CCN1C(=O)c2ccccc2C1=O | 6.61 | 0.243 | 2 | 0.49 | 1.14 | –
31 | CCCc1c(C(=O)SCC)c(CC)nc(-c2ccccc2)c1C(=O)OCC(F)(F)C(F)(F)F | 6.35 | 0.446 | 13 | 5.68 | 14 | –
32 | CCOC(=O)c1c(-c2ccccc2)nc(C2CCC2)c(C(=O)SCC)c1CC | 6.84 | – | – | – | – | –
33 | CCOC(=O)c1c(C2CCCC2)nc(CC)c(C(=O)SCC)c1CC | 5.47 | – | – | – | – | –
34 | CCOC(=O)c1c(C)nc(C2CCC2)c(C(=O)OCc2ccccc2)c1C#Cc1ccccc1 | 5.62 | – | – | – | – | –
35 | CCCSC(=O)c1c(CC)nc(-c2ccccc2)c(C(=O)OCC)c1CC | 7.8 | – | – | – | – | –
36 | CCCOC(=O)c1c(-c2ccccc2)nc(CC)c(C(=O)SCCO)c1CCC | 7.29 | 0.0511 | 210 | 10.8 | 5.59 | –
37 | CCCOC(=O)c1c(-c2ccccc2)nc(CC)c(C(=O)SCC)c1CCSC(C)=O | 6.91 | 0.124 | 79 | 9.8 | – | inhibition [3]: 28%
38 | CCCOC(=O)c1c(-c2ccccc2)nc(CC)c(C(=O)SCC)c1CCC | 7.72 | 0.0189 | – | 15.6 | 2.05 | Ratio [7]: 6; Ratio [8]: 140
39 | CCOC(=O)c1c(-c2ccccc2)nc(CC)c(C(=O)SCC)c1CC | 7.67 | – | > 3000 | 0.041 | – | Ratio [7]: 21; Ratio [8]: > 100
40 | CCOC(=O)c1c(C)nc(-c2ccccc2)c(C(=O)OCc2ccccc2)c1C#Cc1ccccc1 | 5.56 | – | – | – | – | –
